The data set can be described thus: Toxicity liver stage against HepG2, at 10uM. Set-up: test concentration 10 uM, cell line HepG2-A16-CD81EGFP. The conditions noted are these: human, HepG2-A16-CD81EGFP cells; read-out: INHIBITION
The data set is classed as cell-based. Summed up:
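Uninfected HepG2-A16-CD81EGFP cells, 3 × 10^3 per well, 1536-well, plated on prespotted compound at 10 μM final, parasite-free screening media added to match infected plates; puromycin 10 μM positive, DMSO 0.5% negative; run in parallel with 48 h PbLuc assay at 37 °C, 5% CO2; viability by CellTiter-Glo luminescence, normalized to controls.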

For `O=c1c(S(=O)(=O)N2CCCCC2)cccn1Cc1cccnc1`, the cytotoxicity at 10 µM is -2.56%.

In the case of `O=C1NCCCCC1NC(=O)N1CCCc2cc(F)ccc21` (centres undefined), the cytotoxicity at 10 µM was -4.53%.

On to `COCC(O)CN(C)C(=O)NC1CCN(S(C)(=O)=O)CC1` (centres undefined), for which the cytotoxicity at 10 µM was -0.778%.

Take `Cc1nnc(N2CCOC(CN(C)C)C2)c(C#N)c1C` (centres undefined): the cytotoxicity at 10 µM was -9.95%.

As for `CC(C)c1nccn1Cc1cc(C(=O)NCC(F)(F)F)n[nH]1`, the cytotoxicity at 10 µM worked out at 3.73%.

On to `COCc1cc(N2CCOC(c3ccc(F)cc3)C2)ncn1` (centres undefined), for which the cytotoxicity at 10 µM is -0.987%.

Turning to `CCS(=O)(=O)NCc1cc(Br)c(OC)c(OC)c1`, the cytotoxicity at 10 µM is -6.83%.

On to `Cc1cc(F)c2c(c1)CCCN2Cc1cc(=O)n(C)c(=O)n1C`, for which the cytotoxicity at 10 µM is 8.1%.

Consider `CCCS(=O)(=O)NC1CCc2c(ccc(=O)n2CC2CC2)C1` (centres undefined), for which the cytotoxicity at 10 µM is -67.3%.

As to `CC(=O)N1CCN(Cc2csc(-c3cnn(C)c3)n2)CC1`, the cytotoxicity at 10 µM is -1.78%.

`Cc1occc1C(=O)N1CCC2(CCCN(CC3CCC3)C2=O)C1` (centres undefined): the cytotoxicity at 10 µM is -5.47%.

On to `CCCS(=O)(=O)N1CCC2(CCCN(Cc3cccc(F)c3F)C2=O)C1` (centres undefined), for which the cytotoxicity at 10 µM worked out at 10.3%.

Take `COc1cc(N2CC[C@H](O)[C@@H]2Cc2cnn(C)c2)ncn1`: the cytotoxicity at 10 µM came out at 1.72%.

As to `Cc1cc(C)c(CNC(=O)N2CCC(N3CCNC3=O)CC2)c(=O)[nH]1`, the cytotoxicity at 10 µM was 4.16%.

For `O=C(CCN1CCc2ccccc21)N1C[C@@H](O)[C@H](N2CCCC2)C1`, the cytotoxicity at 10 µM was -17.8%.

Regarding `CN1CCCCC1CC(=O)Nc1ccc2ncn(C)c2c1` (centres undefined), the cytotoxicity at 10 µM is 4.18%.

`Cc1nn(C)c(C)c1C1CCCN1C(=O)CCCc1ccccn1` (centres undefined): the cytotoxicity at 10 µM was 2.43%.

Turning to `Cc1ccc2c(c1)CN(C(=O)c1cccs1)C(CN(C)C)CO2` (centres undefined), the cytotoxicity at 10 µM is -16.5%.

Take `O=C(Cc1ccccc1Br)NCC(=O)Nc1cn[nH]c1`: the cytotoxicity at 10 µM stood at 7.44%.

For `CCOCCNC(=O)Nc1ccc(OCc2noc(C3CC3)n2)cc1`, the cytotoxicity at 10 µM came out at 6.48%.

In the case of `COc1ccc(F)c(NCc2cnn(C3CCS(=O)(=O)C3)c2)c1` (centres undefined), the cytotoxicity at 10 µM stood at 2.65%.

Turning to `c1ccc(-c2cc(CNCCN3CCCC3)c3nnnn3c2)cc1`, the cytotoxicity at 10 µM is -17.4%.

`O=C(C1CC(=O)N(c2n[nH]c3cc(Br)ccc23)C1)N1CCSCC1` (centres undefined): the cytotoxicity at 10 µM was -1.91%.

For the compound `CS(=O)(=O)NC1CCCN(C(=O)NCc2cc[nH]n2)C1` (centres undefined), the cytotoxicity at 10 µM was found to be 4.14%.

Consider `CC(C)(C)C(=O)N[C@H]1C[C@@H](Cc2cc(CN3CCOCC3)on2)C1(C)C`, for which the cytotoxicity at 10 µM was -7.15%.

Regarding `Cc1ncc(-c2ccnc(N3CCC[C@@H]3CO)n2)c(-c2cccnc2)n1`, the cytotoxicity at 10 µM is -8.49%.

`CC(C)NS(=O)(=O)c1cc(C(=O)O)cc(-c2ccccc2F)c1`: the cytotoxicity at 10 µM was -7.56%.

Regarding `COc1ccc(CC2CN(C3CCSCC3)CCO2)cc1` (centres undefined), the cytotoxicity at 10 µM was found to be 4.49%.

Turning to `CCc1cnc2c(c1NCc1ccc(OC)cc1)c(=O)n(C)c(=O)n2C`, the cytotoxicity at 10 µM was found to be 5.79%.

Consider `COc1ccccc1OC1CCN(C(=O)C2CCCN(C)C2)CC1` (centres undefined), for which the cytotoxicity at 10 µM is -53.5%.

`CN(CCCN1CCOCC1)[C@@H]1c2ccccc2C2(CCNCC2)[C@H]1O`: the cytotoxicity at 10 µM is -3.12%.

With `Cc1nccc(CN2Cc3nccn3CC2c2ccccc2)n1` (centres undefined), the cytotoxicity at 10 µM was 3.1%.

Regarding `CC(CCn1cccn1)Nc1ccc(-c2nccn2C)nn1` (centres undefined), the cytotoxicity at 10 µM turned out to be 1.39%.

For `CS(=O)(=O)N1CCC2(CC1)CN(CC1CC1)CC21CCNC1=O` (centres undefined), the cytotoxicity at 10 µM was found to be 1.26%.

Regarding `CC(C)(NC(=O)C1CCCN(C2CCCC2)C1)c1nnc(N)s1` (centres undefined), the cytotoxicity at 10 µM was 3.27%.

For the compound `CN1CCC(c2cccc(C(=O)N(C)C)n2)CC1`, the cytotoxicity at 10 µM stood at 4.53%.

On to `CN(C)C[C@@H]1C[C@@H]2CN(Cc3nccn3C)CC[C@@H]2N1CC1CC1`, for which the cytotoxicity at 10 µM is -101%.

On to `Cc1cccc2c1NC1(CCOCC1)NC2=O`, for which the cytotoxicity at 10 µM is -49.6%.

For the compound `O=c1[nH]c(NCc2cccc(OC(F)F)c2)nc2c1CCNC2`, the cytotoxicity at 10 µM turned out to be 2.47%.

These data come from ChEMBL document CHEMBL4513216, “Probing the Open Global Health Chemical Diversity Library for Multistage-Active Starting Points for Next-Generation Antimalarials” (ACS Infect Dis, 2020).
